This is an account of results in ChEMBL document CHEMBL1151890, “Synthesis and SAR of amino acid-derived heterocyclic progesterone receptor full and partial agonists” (Bioorg Med Chem Lett, 2009).

Common to all, as to assay type: ADME, organism-based
Data set [1] in a line: AUC (0 to t) in rat at 2 mg/kg, po. Also noted: dose 2 mg/kg, route oral. To be noted: plasma. Put shortly:
(§1)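 Rats were dosed both intravenously and orally, at 1.1 or 1.2 mg/kg iv and 2.0 or 2.3 mg/kg po. Plasma parameters were derived from these dosings. Values are means of three experiments with standard deviation.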

Data set [2] is described as follows: Oral bioavailability in rat at 2 mg/kg. The conditions noted are these: in vivo. A digest of the protocol: as §1
Data set [3] is described as follows: Cmax in rat at 2 mg/kg, po. Also noted: dose 2 mg/kg, route oral. To be noted: in vivo. A digest of the protocol: as §1
The nature of data set [4]: Half life in rat at 2 mg/kg, po. Also noted: dose 2 mg/kg, route oral. The conditions noted are these: in vivo. Put shortly: as §1

As usually defined, the AUC(0-t) is exposure summed from dosing to a finite time, without extrapolation to infinity. A high value points to high exposure. Usually bioavailability stands for dose-corrected exposure relative to a reference, in per cent. The Cmax is the maximum level reached in the sampled fluid or tissue. As a reminder, the half-life is how long it takes for the measured level to halve. A low value points to fast loss. For `CC(C)CC(c1nnnn1C)N(CC(C)C)c1ccc(C#N)c(Cl)c1` (centres undefined), in data set [1], the AUC(0-t) worked out at 572 ng·h/mL. Also, in data set [2], the bioavailability came out at 100%. Besides, the concentration in data set [3] peaked (Cmax) at 146 ng/mL. Further, the half-life in data set [4] was 8.9 h.
